# Only some compounds are listed: those with a hit (about 0.41% of all), similar ones and a draw of the others.
# T cell modulator: T cell immune modulators affecting CD8 T cell-vesicle binding. 2C CD8+ T cell-vesicle binding, flow cytometry; active compounds read low. response (vesicle binding), % at 7 µM. actives 0.068% (n = 330,000);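 active means response, share of CD8 T cells binding vesicles, and their 90th percentile fluorescence all below set limits, cut at about 80% in these data, passing the limit was not always enough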;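 further: values below 100% mean blocked vesicle binding to the CD8+ T cells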
#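 incubation = binding step 1.5 h, 37 °C, antibody labelling 20 min, ice | test system = 2C mouse CD8+ T cells | read-out basis = percent CD8+ FL2 mean versus row control | controls = Peptide-free naked vesicles (low) and QL9 vesicles with 0.7% DMSO vehicle (high) | detection = flow cytometry of vesicle-bound cells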
# S1P3 antag-1: S1P3 (human) receptor antagonism | Q99500 | CHO S1P3 NFAT-BLA reporter, FRET fluorescence, antagonist mode | inhibition, % at 4.98 µM | actives 0.27% (n = 170,000) | AID 485;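 active means inhibition above the plate cutoff, the mean inhibition of test wells on that plate plus 3 SD, cut at about 28% in these data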;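 further: cells challenged with S1P at its EC80 of 0.8 µM; blue over green emission ratio from cleaved BLA substrate after 4 h stimulation; 0% = S1P-stimulated wells and 100% = unstimulated DMSO-only wells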
# Target sequence (Q99500 whole entry, looked up): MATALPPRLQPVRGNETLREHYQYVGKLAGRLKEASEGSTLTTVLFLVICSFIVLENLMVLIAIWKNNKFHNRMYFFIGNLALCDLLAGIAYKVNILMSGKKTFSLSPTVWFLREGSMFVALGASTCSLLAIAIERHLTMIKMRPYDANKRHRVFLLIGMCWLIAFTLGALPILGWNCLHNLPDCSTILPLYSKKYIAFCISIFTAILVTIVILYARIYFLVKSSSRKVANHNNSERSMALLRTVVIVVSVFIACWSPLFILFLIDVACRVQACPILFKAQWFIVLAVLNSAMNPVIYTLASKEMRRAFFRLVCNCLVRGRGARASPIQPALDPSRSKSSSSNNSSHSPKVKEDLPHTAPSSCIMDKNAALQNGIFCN
# Yeast superoxide: yeast age-related superoxide inhibition as caloric restriction mimetic | actives 0.18% (n = 330,000) | S. cerevisiae aged cells, superoxide DHE fluorescence; active compounds read low | superoxide response (% of plate mean), % at 10 µM | AID 2690;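 active means superoxide response under a set limit, about three screen SD below normal, cut at about 65% in these data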;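 further: yeast aged for seven days with compound at 30 °C before DHE staining; 100% = average MFI of all compound-treated wells on the plate with controls excluded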
# S1P3 antag-2: human S1P3 receptor antagonism, confirmation; AID 1429; CHO S1P3 NFAT-BLA reporter, FRET, antagonist mode; inhibition, % at 4.98 µM; actives 30% (n = 240); shares compounds with S1P3 antag-1;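 active means inhibition above the hit threshold that was computed for the earlier primary screen, cut at about 30% in these data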;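 further: 0% = S1P-stimulated wells and 100% = unstimulated DMSO-only wells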
# * = called active by the depositor; i = inactive; . = no result given.
SMILES,T cell modulator,S1P3 antag-1,Yeast superoxide,S1P3 antag-2
O=C(Nc1ccc(Cl)cc1)c1nc[nH]c1C(=O)N1CCN(c2ccccc2)CC1,345,.,106,.
CCN1/C(=C/c2ccc3cc(C)ccc3[n+]2CC)Sc2cc(C)ccc21,.,39*,.,21
O=C(N/N=C/c1cn(-c2ccccc2)nc1-c1cc2ccccc2o1)c1c[nH]c2ccccc12,785,31*,116,13
CCCCN1/C(=C/c2ccc3ccccc3[n+]2CC)Sc2ccccc21,.,30*,.,21
O=C(O)COCC(=O)N1CCc2c([nH]c3ccccc23)C1C(F)(F)F (stereo not given),338,.,123,.
Cn1cncc1C#Cc1c(C=O)[nH]c2ccccc12,289,.,96,.
O=C(c1c(Cl)cccc1Cl)N1CCN(c2ccccn2)CC1,280,26,100,.
CC(=NCCc1ccccc1)C1=C(O)COC1=O,173,-32,93,.
Cc1ccc2nc(C)c3c(c2c1)COC3,170,30*,105,-3
C[C@H](NC(=O)c1ccccc1)C(=O)N1CCN(c2ccccc2)CC1,715,.,87,.
O=C(O)c1ccc(NC(=S)NC(=O)c2cccnc2)cc1,227,.,94,.
COc1ccc(S(=O)(=O)N2CCN(C)CC2)cc1C,213,56*,99,.
Cc1cc(C)c(OCCN2CCCC2)c(Cl)c1,168,.,83,.
Cc1ccc(NC(=O)CN2CCN(c3ccccn3)CC2)cc1S(=O)(=O)N(C)C,229,-9,97,.
CCn1c(SCC(=O)NCC(=O)Nc2ccc(F)cc2)nnc1-c1cccs1,481,-36,104,.
COc1ccccc1NC(=O)c1ccc(NC(=O)COC(=O)C2CCCO2)cc1 (stereo not given),.,30*,.,-10
O=C(NN=C1CCCC1)c1cccs1,266,-6,94,.
Cc1ccc([N+](=O)[O-])cc1N,i,-10,98,.
Cc1nn(-c2ccc(N3CCOCC3)nn2)c(C)c1CCC(=O)Nc1ccc(F)cc1,597,.,89,.
C=CCN=C(NC#N)SCC(=O)NC(C)(C)C,527,-32,91,.
COc1ccc(-c2[nH]ncc2N=Nc2cc(C)cc(C)c2)cc1,729,38*,106,12
CC(/C=C/c1ccc(C)o1)=C\C(=O)O,66*,.,93,.
Cc1ccc(-c2n[nH]c(=S)n2-c2ccccc2)cc1,81*,.,105,.
CN1C(=O)CC(=O)N(C)c2cc(S(=O)(=O)N(C)Cc3ccccc3)ccc21,538,.,90,.
O=C(N/N=C/c1cn(-c2ccccc2)nc1-c1cc2ccccc2o1)c1ccccc1Br,195,-4,125,.
SMILES,T cell modulator,S1P3 antag-1,Yeast superoxide,S1P3 antag-2
COc1cccc(-c2cc(C(=O)Nc3c(C)nn(Cc4ccccc4)c3C)no2)c1,685,54*,104,.
NS(=O)(=O)c1ccc(NC(=O)c2ccc(S(=O)(=O)N3CCCCCC3)cc2)cc1,152,.,87,.
CCOc1ccc(S(=O)(=O)N=C(c2ccccc2)N2CCOCC2)cc1,461,.,105,.
CCN(CC)C(=O)CN(C#N)c1nc(OC)nc(N(C)C)n1,360,.,104,.
O=C1N/C(=C\c2ccc(O)cc2)C(O)=C1C=NCc1ccccc1,167,29*,107,22
Cc1cc(C)n(CC(=O)NNC(=O)CC(C)c2ccccc2)n1 (stereo not given),i,.,101,.
COc1ccc(Cl)cc1NC(=O)c1noc(C)c1[N+](=O)[O-],242,.,97,.
Cn1cc(S(=O)(=O)N2CCCC2)cc1C(=O)O,498,.,99,.
O=C(CSc1nnnn1C1CC2CCC1C2)Nc1ccnc2ccccc12 (stereo not given),154,64*,95,.
O=C(COC(=O)CNC(=O)c1ccc(Cl)c([N+](=O)[O-])c1)NNC(=O)c1ccccc1F,281,.,108,.
COc1ccc(-c2nc(CS(=O)CC(=O)NCCCN3CCOCC3)c(C)o2)cc1OC (stereo not given),287,.,98,.
COc1ccc(-n2c(C)cc(/C=N/Nc3nnc(C)n3N)c2C)cc1,150,31*,104,-14
CN(C(=O)CC1C(=O)NCCN1CC(c1ccccc1)c1ccccc1)C(C1CC1)C1CC1 (stereo not given),170,29*,102,3
COc1ccc(CCNC(=O)c2ccccc2C(=O)NCCc2ccc(OC)c(OC)c2)cc1OC,764,.,99,.
CN(C)c1ccc(/C=C/c2ccc3ccccc3n2)cc1,178,46*,117,45*
O=C(CN1CCCC1)Nc1ccc(OC(F)(F)F)cc1,470,.,106,.
COc1ccccc1NC(=O)CN1CCN(Cc2ccccc2)CC1,620,-4,89,.
OCC[C@@H]1C[C@@H](O)[C@H](O)[C@]2(Cc3ccccc3O2)O1,533,.,104,.
COC(=O)c1ccc(C2C(C#N)=C(N)Oc3cc(C)n(C)c(=O)c32)cc1 (stereo not given),84,-27,99,.
Cc1ccc(/C=N/n2c(-c3ccncc3)n[nH]c2=S)cc1,.,-5,.,.
CCCCN(C)CC(O)Cn1cc(/C=C/C(=O)c2cccs2)c2ccccc21 (stereo not given),657,33*,100,16
CCOc1cc(C(=O)NC2CCCCCCC2)cc(OCC)c1OCC,244,.,98,.
CCN(c1ccc(OC)cc1)S(=O)(=O)c1cc(-c2cc(C)no2)ccc1C(C)C,745,.,81,.
COc1ccc(-c2cc(CNS(=O)(=O)c3cc(OC)ccc3OC)on2)cc1,243,.,101,.
COc1ccc(CC(=O)N2CCN=C2SC)cc1,286,4,105,.
SMILES,T cell modulator,S1P3 antag-1,Yeast superoxide,S1P3 antag-2
Cc1nn(C2CCS(=O)(=O)C2)c(C)c1CN(C)C(=O)c1cccc(Cl)c1 (stereo not given),406,.,104,.
CCc1ccc2oc(C(=O)N3CCN(c4ccc(OC)cc4)CC3)cc(=O)c2c1,.,.,117,.
Cc1nnsc1-c1c(C(=O)N2CCOCC2)c(C)nn1-c1ccccc1,547,-14,101,.
CC1(NC(=O)Cc2csc(-c3cccc(Cl)c3)n2)CCS(=O)(=O)C1 (stereo not given),220,.,98,.
O=C1c2cccc3c(N4CCCCC4)ccc(c23)C(=O)N1c1ccccc1O,302,48*,116,33*
Cc1ccc(N2NC(=O)/C(=C/c3ccc(-c4ccc(Cl)c(C(=O)O)c4)o3)C2=O)cc1,334,-28,98,.
Cn1c(CNC(=O)CNC(=O)c2ccc(F)cc2)cc(=O)n(C)c1=O,0.0*,.,85,.
O=C(COC(=O)CCCOc1ccc(Cl)cc1Cl)Nc1cccc(Cl)c1,281,43*,112,-26
O=C1C(=O)N(CCCn2ccnc2)C(c2ccc([N+](=O)[O-])cc2)/C1=C(\O)c1ccc2c(c1)OCCO2 (stereo not given),0.0*,.,112,.
Cc1ccccc1C(=O)NNC(=O)c1cccn1C,278,.,102,.
Cc1nnc(SCC(=O)N2CCN(S(=O)(=O)c3ccccc3)CC2)n1Cc1ccccc1,341,-7,103,.
O=NN(CCc1ccncc1)c1ccc(OCc2ccccc2)cc1,355,33*,93,14

# From PubChem
